Experimental data taken from ChEMBL document CHEMBL5257128, “Design, synthesis and biological evaluation of covalent peptidomimetic 3CL protease inhibitors containing nitrile moiety” (Bioorg Med Chem, 2023).
pEC50, pIC50: −log10 of the molar value.

Columns and labels:
[1] = biological target: Replicase polyprotein 1ab (Severe acute respiratory syndrome coronavirus 2, UniProt P0DTD1); assay: Inhibition of full length SARS-CoV-2 3CL protease expressed in Escherichia coli BL21 (DE3) using Dacyl-KTSAVLQSGFRKME-Edans fluorogenic peptide as substrate pre-incubated for 10 mins followed by substrate addition by FRET assay
SARS-CoV-2 = assay: Antiviral activity against SARS-CoV-2 infected in African green monkey Vero E6 cells pre-incubated for 1 hr followed by viral infection measured after 2 hrs by qRT-PCR analysis; type: functional, organism-based; settings: Severe acute respiratory syndrome coronavirus 2, Vero C1008
[2] = Observed MRTinfinity in mouse at 10 mg/kg, iv by LC-MS/MS analysis; type: ADME, organism-based; settings: in vivo
[3] = Metabolic stability in human liver microsomes assessed as half life in presence of NADPH incubated upto 45 mins by LC/MS analysis; type: ADME, Microsome; settings: 0.75 h
Method in brief: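 Human or mouse liver microsomes, final protein 0.5 mg/mL, in K/Mg buffer. Compound was added from a 1.5 µM spiking solution containing 0.75 mg/mL microsomes, then preincubated 5 min at 37 °C. The reaction was started with NADPH (6 mM stock) and sampled at 0, 5, 15, 30 and 45 min. Samples were quenched with acetonitrile containing internal standard, centrifuged, and the supernatant analysed by LC/MS.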

Vero C1008 = assay: Cytotoxicity against African green monkey Vero E6 cells assessed as reduction in cell viability measured after 24 hrs by CCK8 assay; type: toxicity, cell-based; settings: chlorocebus sabaeus, vero c1008, 24 h
[4] = Observed AUCinfinity in mouse at 10 mg/kg, iv by LC-MS/MS analysis; type: ADME, organism-based; parameters: dose 10 mg/kg, route iv; settings: in vivo
[5] = AUClast in mouse at 20 mg/kg, po by LC-MS/MS analysis; type: ADME, organism-based; parameters: dose 20 mg/kg, route po; settings: in vivo
[6] = AUClast in mouse at 10 mg/kg, iv by LC-MS/MS analysis; type: ADME, organism-based; parameters: dose 10 mg/kg, route iv; settings: in vivo
[7] = Observed volume of distribution at steady state in mouse at 10 mg/kg, iv by LC-MS/MS analysis; type: ADME, organism-based; settings: in vivo
[8] = Observed MRTinfinity in mouse at 20 mg/kg, po by LC-MS/MS analysis; type: ADME, organism-based; settings: in vivo
[9] = Oral bioavailability in mouse at 20 mg/kg by LC-MS/MS analysis; type: ADME, organism-based; settings: in vivo
[10] = Selectivity Index, ratio of CC50 for African green monkey Vero E6 cells to EC50 for antiviral activity against SARS-CoV-2 infected in African green monkey Vero E6; type: toxicity, Vero C1008; settings: read-out: Ratio CC50/EC50
[11] = Cmax in mouse at 20 mg/kg, po by LC-MS/MS analysis; type: ADME, organism-based; parameters: dose 20 mg/kg, route po; settings: in vivo
[12] = Metabolic stability in mouse liver microsomes assessed as half life in presence of NADPH incubated upto 45 mins by LC/MS analysis; type: ADME, Microsome; settings: 0.75 h
Method in brief: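 Mouse liver microsomes at 0.5 mg/mL final protein in K/Mg buffer, preincubated 5 min at 37 °C. Reaction started with NADPH (6 mM stock) and sampled at 0, 5, 15, 30 and 45 min. Each sample was quenched with acetonitrile containing internal standard, centrifuged, diluted with water, and analysed by LC/MS for remaining parent.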

[13] = Tmax in mouse at 20 mg/kg, po by LC-MS/MS analysis; type: ADME, organism-based; settings: in vivo
[14] = Tmax in mouse at 10 mg/kg, iv by LC-MS/MS analysis; type: ADME, organism-based; settings: in vivo
[15] = Half life in mouse at 10 mg/kg, iv by LC-MS/MS analysis; type: ADME, organism-based; settings: in vivo
[16] = Observed AUCinfinity in mouse at 20 mg/kg, po by LC-MS/MS analysis; type: ADME, organism-based; parameters: dose 20 mg/kg, route po; settings: in vivo
[17] = Cmax in mouse at 10 mg/kg, iv by LC-MS/MS analysis; type: ADME, organism-based; parameters: dose 10 mg/kg, route iv; settings: in vivo
[18] = Half life in mouse at 20 mg/kg, po by LC-MS/MS analysis; type: ADME, organism-based; settings: in vivo

| Compound | pIC50 [1] | pEC50 (SARS-CoV-2) | MRT [2] [min] | t1/2 [3] [min] | AUC [4] [ng·h/mL] | AUClast [5] [ng·h/mL] | AUClast [6] [ng·h/mL] | MRT [8] [min] | F [9] [%] | Cmax [11] [ng/mL] | t1/2 [12] [min] | Tmax [14] [min] | AUC [16] [ng·h/mL] | Cmax [17] [ng/mL] | further results |
| --- | --- | --- | --- | --- | --- | --- | --- | --- | --- | --- | --- | --- | --- | --- | --- |
| CC(C)(C)[C@H](NC(=O)C(F)(F)F)C(=O)N1[C@@H]2CC[C@@H](C2)[C@H]1C(=O)N[C@H](C#N)C[C@@H]1CCNC1=O | 7.26 | – | – | – | – | – | – | – | – | – | – | – | – | – | – |
| CC(C)(C)[C@H](NS(=O)(=O)C(F)(F)F)C(=O)N1C[C@H]2[C@@H]([C@H]1C(=O)N[C@H](C#N)C[C@@H]1CCNC1=O)C2(C)C | 7.65 | 6.77 | 17.4 | 652.17 | 4120.05 | 1901.84 | 4118.55 | 48 | 23.09 | 2052.36 | 97.89 | 4.8 | 1904.9 | 10500 | CC50 (Vero C1008): > 200000 nM; Vd ([7]; read-out: Vdss): 0.69 L/kg; selectivity ratio [10]: > 1500; Tmax [13]: 30 min; t1/2 [15]: 21 min; t1/2 [18]: 42.6 min |
| CC(C)(C)[C@H](NC(=O)C(F)(F)F)C(=O)N1CC2(CC2)C[C@H]1C(=O)N[C@H](C#N)C[C@@H]1CCNC1=O | 7.43 | – | – | – | – | – | – | – | – | – | – | – | – | – | – |
| CC(C)(C)[C@H](NC(=O)C(F)(F)F)C(=O)N1C[C@H]2[C@@H]([C@H]1C(=O)N[C@H](C#N)C[C@@H]1CCNC1=O)C2(C)C | – | 6.24 | 23.4 | 37.93 | 3361.32 | 2308.32 | 3336.46 | 51 | 34.59 | 2521.64 | 4.64 | 4.98 | 2311.94 | 9630 | Vdss ([7]; iv, 10 mg/kg): 1.18 L/kg |
| CC(C)(C)[C@H](NS(=O)(=O)C1CC1)C(=O)N1C[C@H]2[C@@H]([C@H]1C(=O)N[C@H](C#N)C[C@@H]1CCNC1=O)C2(C)C | 7.64 | – | – | – | – | – | – | – | – | – | – | – | – | – | – |
